The source of these data is PubChem BioAssay.

The structures appear in SMILES notation. Calls of active or inactive are those of the source. Unless noted, no stated cut-off is given here; in the data, active means inhibition above about 30%; inactive means the rest.

Experiment [1] is described as follows: Her2 expression decrease, cell viability multiplex – SKBR3 breast tumor cells, AlphaScreen, ATP viability, primary screen (AID 461;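 active means Her2 level under about 52% in both replicate screens, with viability over 70% of control, limit read from the data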;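 on Her2 level: lower value means less Her2 protein in the cells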;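 on viability: percent of carrier control wells set as 100% viability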). The conditions noted are these: SKBR3 Her2 protein level, 18-24 h, measured here: SKBR3 viability, ATP luminescence, at 10 µM. (In general: In Alpha technology, singlet oxygen from a donor bead excites a nearby acceptor bead.)
The target in experiment [2] is Receptor tyrosine-protein kinase erbB-2 (Homo sapiens) (UniProt P04626). The description is as above. The conditions noted are these: 18-24 h, at 10 µM, stronger effect = lower value.
Receptor tyrosine-protein kinase erbB-2 (Homo sapiens), sequence (P04626 whole entry, looked up): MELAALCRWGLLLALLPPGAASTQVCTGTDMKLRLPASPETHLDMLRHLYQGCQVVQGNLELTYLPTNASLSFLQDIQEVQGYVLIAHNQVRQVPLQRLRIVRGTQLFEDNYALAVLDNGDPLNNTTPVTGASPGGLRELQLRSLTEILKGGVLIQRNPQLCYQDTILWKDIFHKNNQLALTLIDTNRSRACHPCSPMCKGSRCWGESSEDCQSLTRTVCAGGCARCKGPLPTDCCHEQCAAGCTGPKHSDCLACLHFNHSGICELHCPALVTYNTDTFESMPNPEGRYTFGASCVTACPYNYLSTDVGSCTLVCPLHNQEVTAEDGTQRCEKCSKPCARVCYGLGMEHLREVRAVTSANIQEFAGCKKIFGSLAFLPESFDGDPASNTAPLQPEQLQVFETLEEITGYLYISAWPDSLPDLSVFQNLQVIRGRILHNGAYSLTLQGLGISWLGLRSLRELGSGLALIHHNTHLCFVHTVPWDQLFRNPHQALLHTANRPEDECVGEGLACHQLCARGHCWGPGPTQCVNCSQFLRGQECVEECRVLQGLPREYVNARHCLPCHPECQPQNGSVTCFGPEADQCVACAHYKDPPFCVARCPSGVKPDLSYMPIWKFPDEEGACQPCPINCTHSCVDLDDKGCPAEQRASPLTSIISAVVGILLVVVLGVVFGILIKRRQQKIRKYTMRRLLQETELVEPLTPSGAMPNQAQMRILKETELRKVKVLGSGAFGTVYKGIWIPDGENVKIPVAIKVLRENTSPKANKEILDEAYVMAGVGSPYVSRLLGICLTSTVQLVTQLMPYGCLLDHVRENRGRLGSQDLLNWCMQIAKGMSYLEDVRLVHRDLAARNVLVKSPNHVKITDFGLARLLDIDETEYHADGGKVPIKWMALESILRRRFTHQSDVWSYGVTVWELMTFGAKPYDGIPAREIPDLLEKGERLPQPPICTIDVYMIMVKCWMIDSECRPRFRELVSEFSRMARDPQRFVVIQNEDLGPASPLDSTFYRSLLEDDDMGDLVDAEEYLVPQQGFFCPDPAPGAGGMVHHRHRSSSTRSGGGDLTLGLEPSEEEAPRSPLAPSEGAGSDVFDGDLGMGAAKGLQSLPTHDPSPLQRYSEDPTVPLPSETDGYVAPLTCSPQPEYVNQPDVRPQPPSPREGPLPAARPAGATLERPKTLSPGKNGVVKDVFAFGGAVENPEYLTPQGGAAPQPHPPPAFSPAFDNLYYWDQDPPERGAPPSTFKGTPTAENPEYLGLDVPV
Experiment [3] can be described thus: reduced viability of SK-BR-3 breast cancer cells – cell-based, 24 h, human, pilot screen (AID 572;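 active means viability at or below 10% of carrier control in both of two separate runs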;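 further: compound exposure lasted between 18 and 24 h rather than exactly 24 h; 100% = carrier-treated control wells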). The conditions noted are these: SK-BR-3 viability, CellTiter-Glo luminescence, at 10 µM, stronger effect = lower value.
Experiment [4] is described as follows: HUVEC growth inhibition – cell-based, human, primary screen (AID 575;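 active means viability at or below 30% in both replicate assays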;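 further: 100% = median of untreated cell wells with 0.1% DMSO on each plate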). The conditions noted are these: HUVEC proliferation, CellTiter-Glo luminescence, 72 h; at 10 µM; stronger effect = lower value. In a few lines:
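material = primary HUVEC, no more than 12 passages | input = 1250 cells per well | controls = vehicle and MePR control wells | measured by = CTG luminescence | times = 72 h compound incubation | format = collagen-coated 384-well format | read-out = % viability vs DMSO wells | doses = single 10 µM dose, 0.1% DMSO, from 5x medium stock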
In general terms: In ATP-based viability assays light output follows the ATP content of the culture.

Experiment [5] in a line: H69AR cell proliferation blockers – human, duplicate replicates, primary screen (AID 580;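 active means viability at or under a set limit in both replicates, limit being median viability minus 3 SD, cut at about 48% in these data, passing the limit was not always enough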;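 further: 100% = mean luminescence of untreated wells and 0% = no signal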). The conditions noted are these: H69AR lung tumor cells viability, ATP luminescence, 72 h; at 10 µM; stronger effect = lower value.
A short description of experiment [6]: MRP1 drug-resistance reversers in H69AR cells – cell-based, doxorubicin co-treatment, pilot screen (AID 601;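 active means viability loss from added drug above about 55%, and viability with drug at most 40%, in both replicates, limit read from the data, passing the limit was not always enough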). The conditions noted are these: CellTiter-Glo, 72 h, at 10 µM; for differential viability (reversal): stronger effect = higher value.
The nature of experiment [7]: yeast transport mutant growth inhibition pilot in 384-well plates, post-Golgi transport modulator project (AID 636; in the data active means inhibition above about 31%). The conditions noted are these: absorbance 615 nm, about 18 h, stronger effect = higher value.
The nature of experiment [8]: growth suppression of yeast trafficking mutant, preliminary HTS, modulators of trafficking downstream of Golgi apparatus project, 1536-format plate, OD 615 nm (AID 637). The conditions noted are these: yeast transport mutant growth, absorbance 615 nm, 18 h; stronger effect = higher value.
The mark [9] stands for this setting: H69AR cells + 2 uM doxorubicin, measured here: viability with 2 uM doxorubicin, stronger effect = lower value.
Setting [10] is: H69AR cells, compound alone cytotoxicity.

Take `COCCNC(=O)CCCCCN1C(=O)CCC1=O`: the viability is 108% in experiment [1]; 108% (inactive) in experiment [3]; 105% (inactive) in experiment [4]; 94.8% (inactive) in experiment [5]; 84.4% in experiment [6] (setting [9]); 94.8% in experiment [6] (setting [10]). Further, the Her2 level in experiment [2] is 79.5% (inactive). Also, the differential viability (reversal) in experiment [6] (H69AR cells + 2 uM doxorubicin) is 10.4% (inactive). Further, the inhibition in experiment [7] was -8.65% (inactive); in experiment [8] it was 4.76% (inactive).
Regarding `COC(=O)c1ccccc1NC(=O)Nc1cccs1`, the viability in experiment [1] was 99.5%; in experiment [3], 99.5% (inactive); in experiment [4], 84.3% (inactive); in experiment [5], 82.4% (inactive); in experiment [6] (setting [9]), 74.9%; in experiment [6] (setting [10]), 82.4%. Besides, in experiment [2], the Her2 level was 90.5% (inactive). The differential viability (reversal) in experiment [6] (H69AR cells + 2 uM doxorubicin) was 7.46% (inactive). For the same compound, the inhibition was -3.73% (inactive) in experiment [7] and 0% (inactive) in experiment [8].
In the case of `c1cncc(-c2nc3c4ccccc4nc(N4CCC(N5CCCCC5)CC4)n3n2)c1`, the viability in experiment [1] is 93.5%; in experiment [3], 93.5% (inactive); in experiment [4], 80.1% (inactive); in experiment [5], 84.1% (inactive); in experiment [6] (setting [9]), 81.2%; in experiment [6] (setting [10]) it was 84.1%. In addition, the Her2 level in experiment [2] was 79.5% (inactive). Moreover, in experiment [6] (H69AR cells + 2 uM doxorubicin), the differential viability (reversal) was 2.83% (inactive). Besides, the inhibition in experiment [7] was -9.73% (inactive); in experiment [8] it was -0.48% (inactive).
For `CCOC(=O)N1CCC(NC(=O)c2ccc(OC)c(CN3CC(=O)N4CCCC4C3=O)c2)CC1` (stereo not given), the viability is 93.5% in experiment [1]; 93.5% (inactive) in experiment [3]; 111% (inactive) in experiment [4]; 96% (inactive) in experiment [5]; 85.9% in experiment [6] (setting [9]); 96% in experiment [6] (setting [10]). For the same compound, the Her2 level in experiment [2] is 93% (inactive). Besides, the differential viability (reversal) in experiment [6] (H69AR cells + 2 uM doxorubicin) is 10% (inactive). Moreover, the inhibition in experiment [7] was -5.92% (inactive); in experiment [8], -3.49% (inactive).
Consider `Cc1ccc2nc(SC(C)C(=O)N3CCCC3)[nH]c2c1` (stereo not given), for which the viability in experiment [1] was 87.5%; in experiment [3], 87.5% (inactive); in experiment [4] it was 91.4% (inactive); in experiment [5], 97.6% (inactive); in experiment [6] (setting [9]), 91.6%; in experiment [6] (setting [10]) it was 97.6%. Besides, the Her2 level in experiment [2] is 108% (inactive). Moreover, the differential viability (reversal) in experiment [6] (H69AR cells + 2 uM doxorubicin) was 6.04% (inactive). The inhibition in experiment [7] was -0.92% (inactive); in experiment [8], -6.35% (inactive).
As for `COCCn1c(C)c(C(=O)O)sc1=S`, the viability in experiment [1] was 99%; in experiment [3], 99% (inactive); in experiment [4], 108% (inactive); in experiment [5] it was 104% (inactive); in experiment [6] (setting [9]), 91.3%; in experiment [6] (setting [10]) it was 104%. Also, the Her2 level in experiment [2] was 118% (inactive). The differential viability (reversal) in experiment [6] (H69AR cells + 2 uM doxorubicin) is 12.4% (inactive). The inhibition was 0.79% (inactive) in experiment [7] and -6.5% (inactive) in experiment [8].
Turning to `CC(=O)N1CCc2cc(S(=O)(=O)CCC(=O)N3CCN(C(=O)c4ccco4)CC3)ccc21`, the viability in experiment [1] was 99%; in experiment [3], 99% (inactive); in experiment [4] it was 104% (inactive); in experiment [5], 98.2% (inactive); in experiment [6] (setting [9]), 88.1%; in experiment [6] (setting [10]) it was 98.2%. The Her2 level in experiment [2] is 88.5% (inactive). Also, the differential viability (reversal) in experiment [6] (H69AR cells + 2 uM doxorubicin) is 10.1% (inactive). Besides, the inhibition was -5.47% (inactive) in experiment [7] and 2.95% (inactive) in experiment [8].
For `CCN1CCN(C(=O)c2cc3c(=O)n(C)c4ccccc4c3n2C)CC1`, the viability was 110% in experiment [1]; 110% (inactive) in experiment [3]; 88.2% (inactive) in experiment [4]; 77.6% (inactive) in experiment [5]; 86.9% in experiment [6] (setting [9]); 77.6% in experiment [6] (setting [10]). For the same compound, in experiment [2], the Her2 level is 94% (inactive). Besides, in experiment [6] (H69AR cells + 2 uM doxorubicin), the differential viability (reversal) is -9.27% (inactive). Further, the inhibition in experiment [7] was 0.4% (inactive); in experiment [8], -1.33% (inactive).
For `Cc1ccc2c(c1)c1c3n2CC(=C2C(=O)OC(C)(C)OC2=O)NC3CCC1` (stereo not given), the viability is 103% in experiment [1]; 103% (inactive) in experiment [3]; 73.1% (inactive) in experiment [4]; 94.6% (inactive) in experiment [5]; 85.3% in experiment [6] (setting [9]); 94.6% in experiment [6] (setting [10]). In experiment [2], the Her2 level is 73% (inactive). The differential viability (reversal) in experiment [6] (H69AR cells + 2 uM doxorubicin) was 9.35% (inactive). The inhibition was -4.67% (inactive) in experiment [7] and -4.59% (inactive) in experiment [8].
For `O=C(Cn1cnc2c(nnn2-c2ccc(F)cc2)c1=O)NCc1ccco1`, the viability in experiment [1] was 97%; in experiment [3] it was 97% (inactive); in experiment [4], 97.1% (inactive); in experiment [5] it was 84.8% (inactive); in experiment [6] (setting [9]) it was 85.7%; in experiment [6] (setting [10]), 84.8%. Besides, the Her2 level in experiment [2] is 74% (inactive). For the same compound, the differential viability (reversal) in experiment [6] (H69AR cells + 2 uM doxorubicin) was -0.975% (inactive). In addition, the inhibition is -0.39% (inactive) in experiment [7] and -2.73% (inactive) in experiment [8].
As for `CCn1cc(C(=O)N2CCN(C(=O)c3ccco3)CC2)c2cc(OC)c(OC)cc2c1=O`, the viability in experiment [1] is 95%; in experiment [3], 95% (inactive); in experiment [4], 91.3% (inactive); in experiment [5], 98.1% (inactive); in experiment [6] (setting [9]), 97.9%; in experiment [6] (setting [10]), 98.1%. Besides, the Her2 level in experiment [2] was 84% (inactive). The differential viability (reversal) in experiment [6] (H69AR cells + 2 uM doxorubicin) is 0.175% (inactive). In addition, the inhibition in experiment [7] was -4.61% (inactive); in experiment [8] it was -2.36% (inactive).
Turning to `COc1ccc2c(=O)c3c(=O)n(Cc4ccco4)c(-c4cc(OC)c(OC)c(OC)c4)nc3oc2c1`, the viability in experiment [1] is 67%; in experiment [3], 67% (inactive); in experiment [4], 67.9% (inactive); in experiment [5], 36.1% (active); in experiment [6] (setting [9]), 37.8%; in experiment [6] (setting [10]) it was 36.1%. Also, in experiment [2], the Her2 level was 82.5% (inactive). For the same compound, the differential viability (reversal) in experiment [6] (H69AR cells + 2 uM doxorubicin) is -1.67% (inactive). In addition, the results for the inhibition in experiment [7] and in experiment [8] were -2.53% (inactive) and -10% (inactive), respectively.
Regarding `COc1ccc(NC(=O)c2oc3ccc(S(=O)(=O)N4CCC5(CC4)OCCO5)cc3c2C)cc1`, the viability in experiment [1] is 87.5%; in experiment [3], 87.5% (inactive); in experiment [4], 39.4% (inactive); in experiment [5], 37.5% (active); in experiment [6] (setting [9]) it was 42.8%; in experiment [6] (setting [10]), 37.5%. Also, the Her2 level in experiment [2] was 90.5% (inactive). In addition, in experiment [6] (H69AR cells + 2 uM doxorubicin), the differential viability (reversal) was -5.32% (inactive). Moreover, the inhibition in experiment [7] was 1.17% (inactive); in experiment [8], -14.8% (inactive).
Turning to `COc1cccc2cc(C(=O)N3CCc4ccccc43)c(=O)oc12`, the viability is 92% in experiment [1]; 92% (inactive) in experiment [3]; 95.2% (inactive) in experiment [4]; 94.2% (inactive) in experiment [5]; 90% in experiment [6] (setting [9]); 94.2% in experiment [6] (setting [10]). Also, in experiment [2], the Her2 level was 74% (inactive). For the same compound, the differential viability (reversal) in experiment [6] (H69AR cells + 2 uM doxorubicin) is 4.2% (inactive). Besides, the inhibition was -3.03% (inactive) in experiment [7] and 0.63% (inactive) in experiment [8].
For the compound `Cc1ccc(N2C(N)=NC(N)=NC23CCCC3)c(C)c1`, the viability is 98.5% in experiment [1]; 98.5% (inactive) in experiment [3]; 99.8% (inactive) in experiment [4]; 106% (inactive) in experiment [5]; 85% in experiment [6] (setting [9]); 106% in experiment [6] (setting [10]). In addition, the Her2 level in experiment [2] is 95% (inactive). In addition, the differential viability (reversal) in experiment [6] (H69AR cells + 2 uM doxorubicin) is 20.6% (inactive). For the same compound, the inhibition was -4.68% (inactive) in experiment [7] and 1.11% (inactive) in experiment [8].

Usually viability stands for a read-out of living cells in per cent, often relative to untreated cells. One may read the inhibition as the drop in the measured response relative to a control, in per cent.
